According to ChEMBL document CHEMBL1149903, “Synthesis and biological evaluation of thiobenzanilides as anticancer agents” (Bioorg Med Chem, 2008):
The source made the active and inactive calls. No cut-off for these calls is given here.

What was measured:
A-375 [1] = assay: Cytotoxicity against human A375 cells at 10 uM by MTS assay; format: functional; conditions: read-out: Survival
In short: (§1)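 MTS proliferation assay. Cells were seeded at 2500 cells/well and incubated overnight, then exposed to compound at 10 µM for 24 h. MTS tetrazolium premixed with phenazine ethosulfate was then added and incubated 1–2 h at 37 °C. Absorbance was read at 490 nm against a 690 nm reference. Value reported is survival as % of control.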

K562 = assay: Cytotoxicity against human K562 cells at 10 uM by MTS assay; format: functional; conditions: read-out: Survival; in short: as §1
[2] = Cytotoxicity against human 293T cells at 10 uM by MTS assay; format: cell-based, HEK-293T; conditions: read-out: Survival; in short: as §1
A-375 [3] = assay: Cell cycle arrest in human A375 cells assessed as accumulation at G1 phase at 10 uM after 24 hrs by flow cytometry; format: functional
In short: (§2)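 A375 cells exposed 24 h to 10 µM agent, DMSO control. Harvested by trypsinization, washed in PBS, fixed in ice-cold 70% ethanol 30 min. RNase A 1 mg/mL (with trisodium citrate) at 37 °C 30 min. Stained with PI/citrate/Triton X-100 DNA solution 30 min at room temperature in the dark. DNA content of 10,000 events read by flow cytometry; phase percentages calculated.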

A-375 [4] = assay: Cell cycle arrest in human A375 cells assessed as accumulation at S phase at 10 uM after 24 hrs by flow cytometry; format: functional; in short: as §2
A-375 [5] = assay: Cell cycle arrest in human A375 cells assessed as accumulation at G2/M phase at 10 uM after 24 hrs by flow cytometry; format: functional; in short: as §2
A-375 [6] = assay: Induction of apoptosis in human A375 cells assessed as disruption of mitochondrial membrane potential at 10 uM after 24 hrs of labeling with rhodamine 123-dye by flow cytometry; format: functional, cell-based
In short: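 Exponentially growing A375 cells treated 24 h at 10 µM, then trypsinized and pelleted. Resuspended in rhodamine 123 (10 µg/mL) for 30 min at room temperature, washed twice in PBS and read at once by flow cytometry (FL-1, 530/30 nm band pass).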

A-375 [7] = assay: Effect on intracellular ATP content in human A375 cells at 10 uM after 24 hrs by firefly luciferase luminescence relative to control; format: functional
In short: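 Intracellular ATP measured by firefly luciferin–luciferase bioluminescence (ATPlite kit). A375 cells treated 24 h with 10 µM agent, then lysed; debris removed by centrifugation and supernatant assayed. Relative ATP expressed as percentage of the 0 µM level.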

A-375 [8] = assay: Induction of apoptosis in human A375 cells assessed as annexin V-FITC cells at 10 uM after 24 hrs by annexin V-FITC and PI staining; format: functional
In short: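 After 24 h at 10 µM, 10⁶ A375 cells per sample were stained with annexin V-FITC and PI at the same time and analysed by flow cytometry. Annexin V⁺/PI⁻ cells were scored as early apoptotic and annexin V⁺/PI⁺ cells as necrotic.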

A-375 [9] = assay: Induction of apoptosis in human A375 cells assessed as caspase 3 activation at 10 uM after 24 hrs by Western blot analysis relative to control; format: functional, cell-based
In short: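 Lysates of A375 cells exposed 24 h to 10 µM agent; 40 µg protein per lane run on 10% SDS-PAGE and transferred to PVDF. Blocked in 5% skim milk in PBS-T, then probed with rabbit polyclonal anti-caspase-3 (p20 active form), with actin as loading control. HRP secondary and chemiluminescence detection; band amounts quantified by densitometry.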

A-375 [10] = assay: Induction of apoptosis in human A375 cells assessed as increase in intracellular H2O2 release at 10 uM after 4 hrs
A-375 [11] = assay: Induction of apoptosis in human A375 cells assessed as increase in intracellular H2O2 release at 10 uM after 4 hrs in presence of catalase

| Compound | viability at 10 µM (A-375 [1]) | viability at 10 µM (K562) | viability at 10 µM [2] | Activity (A-375 [3]) | Activity (A-375 [4]) | Activity (A-375 [5]) | Activity (A-375 [6]) | Activity (A-375 [7]) | Activity (A-375 [8]) | Activity (A-375 [9]) | Activity (A-375 [10]) | Activity (A-375 [11]) |
| --- | --- | --- | --- | --- | --- | --- | --- | --- | --- | --- | --- | --- |
| O=C(Nc1ccc(Br)cc1)c1ccc([N+](=O)[O-])cc1 | 81.1% | 89.1% | 86.9% | – | – | – | – | – | – | – | – | – |
| O=C(Nc1ccc([N+](=O)[O-])cc1)c1ccc([N+](=O)[O-])cc1 | 70.5% | 71.3% | 85.2% | – | – | – | – | – | – | – | – | – |
| O=[N+]([O-])c1ccc(C(=S)Nc2ccc(C(F)(F)F)cc2)cc1 | 36.2% | 41.4% | 41.2% | 55.4% | 17.1% | 27.6% | Active | 63.1% | 33% | Active | Active | inactive |
| O=C(Nc1ccc(C(F)(F)F)cc1)c1ccc([N+](=O)[O-])cc1 | 87.2% | 81.3% | 87.7% | – | – | – | – | – | – | – | – | – |
| O=[N+]([O-])c1ccc(C(=S)Nc2ccc(Br)cc2)cc1 | 43% | 42.9% | 48.4% | 58.4% | 12.7% | 29% | Active | 66.1% | 7.5% | Active | Active | inactive |
| O=[N+]([O-])c1ccc(NC(=S)c2ccc([N+](=O)[O-])cc2)cc1 | 39.1% | 47.9% | 44% | 59.9% | 11.3% | 28.9% | Active | 83.6% | 16.3% | Active | Active | inactive |
